Test results from ChEMBL document CHEMBL1124171, “Ergolines as selective 5-HT1 agonists” (J Med Chem, 1988).

What was measured:
[1] = (§1) Ratio of affinity towards 5-HT1 to 5-HT2 receptor
How it was run: (§2)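 Frontal cortex from male Wistar rats (140–160 g), homogenate pellet in 0.05 M Tris with 10 μM pargyline and 4 mM Ca²⁺, 250–350 μg protein/sample. 5-HT1: 2 nM [³H]-5-HT, nonspecific with 10 μM 5-HT. […] Eleven concentrations, 0.1–10 000 nM, in duplicate. IC50 from curve fitting of specific binding.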

[2] = target: T1, Serotonin 1 (5-HT1) receptor (Rattus norvegicus, UniProt P28564+P30940+P19327+P28565); assay: Tested for its binding affinity towards 5-hydroxytryptamine 1 receptor in rat cortical membrane homogenates using radioligand ([3H]5-HT) binding assay.; format: cell membranes; how it was run: as §2
[3] = target: Serotonin 2 (5-HT2) receptor (Rattus norvegicus, UniProt P30994+P08909+P14842); assay: Binding affinity at 5-hydroxytryptamine 2 receptor from rat frontal cortex homogenates by [3H]-spiperone displacement.; format: tissue-based
[4] = target: T1, Serotonin 1 (5-HT1) receptor; assay: Binding affinity towards 5-hydroxytryptamine 1 receptor using [3H]5-HT as a radioligand from rat frontal cortex homogenates; format: tissue-based
[5] = target: T1, Serotonin 1 (5-HT1) receptor; assay: Binding affinity towards 5-hydroxytryptamine 1 receptor in rat frontal cortex homogenates using [3H]5-HT as a radioligand; format: tissue-based
How it was run: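 Frontal cortex from male Wistar rats (140–160 g), pellet in 0.05 M Tris with 10 μM pargyline and 4 mM Ca²⁺, 250–350 μg protein/sample. 2 nM [³H]-5-HT; nonspecific binding with 10 μM 5-HT; specific binding = total minus nonspecific. Eleven test concentrations, 0.1–10 000 nM, in duplicate.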

[6] = tested on: Rattus norvegicus; assay: Minimum effective dose required to increase (MED) corticosterone in rat serum, sc; format: functional; details: read-out: MED
How it was run: (§3)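 Male Wistar rats (~150 g). Compound in dilute HCl given sc at graded doses 1 h before decapitation. Whole-brain 5-HIAA measured by LC with electrochemical detection; serum corticosterone measured spectrofluorometrically. Minimum effective dose is the lowest dose giving a significant difference from control (P < 0.05).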

[7] = as §1; format: functional; how it was run: as §2
[8] = tested on: Rattus norvegicus; assay: Minimum effective dose required to suppressing (MED) 5HIAA concentration in rat when administered sc; format: functional; details: read-out: MED; how it was run: as §3
[9] = tested on: Rattus norvegicus; assay: Effect on 3,4-dihydroxyphenylacetic acid concentration in rat striatum, after 1 mg/kg sc administration; format: functional; details: route subcutaneous
How it was run: (§4)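 Male Wistar rats (~150 g) were given drug or apomorphine HCl sc and decapitated 1 h later. Striatal DOPAC and HVA were quantified by LC with electrochemical detection. Results are mean ± SE, five rats/group, P < 0.05.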

[10] = tested on: Rattus norvegicus; assay: Effect on homovanillic acid concentration in rat striatum, after 10 mg/kg sc administration; format: functional; details: route subcutaneous; how it was run: as §4
[11] = tested on: Rattus norvegicus; assay: Effect on 3,4-dihydroxyphenylacetic acid concentration in rat striatum, after 3 mg/kg sc administration; format: functional; details: route subcutaneous; how it was run: as §4
[12] = tested on: Rattus norvegicus; assay: Effect on 3,4-dihydroxyphenylacetic acid concentration in rat striatum, after 10 mg/kg sc administration; format: functional; details: route subcutaneous; how it was run: as §4
[13] = tested on: Rattus norvegicus; assay: Effect on homovanillic acid concentration in rat striatum, after 1 mg/kg sc administration; format: functional; details: route subcutaneous; how it was run: as §4
[14] = tested on: Rattus norvegicus; assay: Effect on homovanillic acid concentration in rat striatum, after 3 mg/kg sc administration; format: functional; details: route subcutaneous; how it was run: as §4
[15] = species: Rattus norvegicus; assay: Effect of […] on the elevation of serum corticosterone at a dose 100 ug/mL No pretreatment; format: functional, organism-based
How it was run: (§5)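 Rats got p-chlorophenylalanine (300 mg/kg, ip) or no pretreatment. 24 h later, drug (0.3 mg/kg, sc, dilute HCl) or p-chloroamphetamine HCl (2.5 mg/kg, ip) was given, and rats were killed 1 h after. Serum corticosterone was measured spectrofluorometrically. Results are mean ± SE, five male Wistar rats/group.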

[16] = species: Rattus norvegicus; assay: Effect of fluoxetine on the elevation of serum corticosterone at a dose 100 ug/mL, No pretreatment; format: functional, organism-based
How it was run: as §5, with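 “fluoxetine HCl (10” for “p-chlorophenylalanine (300”, “16” for “24”, “with decapitation” for “and rats were killed”, “rats/group, P < 0.05.” for “rats/group.”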

[17] = species: Rattus norvegicus; assay: Effect of […] on the elevation of serum corticosterone at a dose 100 ug/mL PCPA pretreament; format: functional, organism-based; how it was run: as §5
[18] = species: Rattus norvegicus; assay: Effect of fluoxetine on the elevation of serum corticosterone at a dose 100 ug/mL, Fluoxetine pretreament; format: functional, organism-based
How it was run: as §5, with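 “fluoxetine HCl (10” for “p-chlorophenylalanine (300”, “16” for “24”, “with decapitation” for “and rats were killed”, “rats/group, P < 0.05.” for “rats/group.”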

| SMILES | Selectivity ratio [1] | IC50 [2] | IC50 [3] | other results |
| --- | --- | --- | --- | --- |
| COC(=O)[C@@H]1C=C2c3cccc4c3[C@@H](CN4)C[C@H]2N(C)C1 | 40 | 0.04 µM | 1.62 µM | – |
| CN1C[C@H](CO)C[C@@H]2c3cccc4[nH]cc(c34)C[C@H]21 | 4 | – | 0.45 µM | IC50 [4]: 0.12 µM |
| CC1=C[C@@H]2c3cccc4c3[C@@H](CN4)C[C@H]2N(C)C1 | 14 | – | 1.85 µM | IC50 [5]: 0.13 µM |
| C[C@H]1C=C2c3cccc4c3[C@@H](CN4)C[C@H]2N(C)C1 | – | – | > 1 µM | minimal effective dose [6]: 0.003 mg/kg; Selectivity ratio [7]: > 50; minimal effective dose [8]: 0.001 mg/kg; IC50 [4]: 0.02 µM |
| C=C1C=C2c3cccc4[nH]cc(c34)C[C@H]2N(C)C1 | 7 | 0.02 µM | 0.14 µM | – |
| CN1C[C@H](CO)C=C2c3cccc4c3[C@@H](CN4)C[C@H]21 | 102 | – | 2.65 µM | minimal effective dose [6]: 0.1 mg/kg; minimal effective dose [8]: 1 mg/kg; IC50 [4]: 0.026 µM |
| C[C@H]1C=C2c3cccc4[nH]cc(c34)C[C@H]2N(C)C1 | 1 | 0.08 µM | 0.13 µM | – |
| C=C1C=C2c3cccc4c3[C@@H](CN4)C[C@H]2N(C)C1 | 48 | – | 3.82 µM | IC50 [4]: 0.08 µM |
| CN1CCc2cccc3c2[C@H]1Cc1ccc(O)c(O)c1-3 [APOMORPHINE] | – | – | – | DOPAC [9]: 2.97; HVA [10]: 0.91; DOPAC [11]: 2.33; DOPAC [12]: 1.73; HVA [13]: 1.59; HVA [14]: 1.14 |
| C[C@@H]1C[C@@H]2c3cccc4c3[C@@H](CN4)C[C@H]2N(C)C1 | 11 | – | 4.22 µM | IC50 [5]: 0.39 µM |
| CSC[C@@H]1C=C2c3cccc4c3[C@@H](CN4)C[C@H]2N(C)C1 | 66 | – | 1.33 µM | minimal effective dose [6]: 1 mg/kg; minimal effective dose [8]: 0.1 mg/kg; IC50 [4]: 0.02 µM |
| C[C@@H]1C=C2c3cccc4[nH]cc(c34)C[C@H]2N(C)C1 | 22 | 0.005 µM | 0.11 µM | – |
| CN1C[C@H](CO)C=C2c3cccc4[nH]cc(c34)C[C@H]21 | 11 | 0.015 µM | 0.16 µM | – |
| CCCN1C[C@H](C)C=C2c3cccc4c3[C@@H](CN4)C[C@H]21 | > 5 | 0.24 µM | > 1 µM | – |
| CC1=C[C@@H]2c3cccc4[nH]cc(c34)C[C@H]2N(C)C1 [AGROCLAVINE] | 2 | 0.14 µM | 0.27 µM | – |
| CN1C[C@H](CC#N)C=C2c3cccc4c3[C@@H](CN4)C[C@H]21 | 106 | 0.02 µM | 2.12 µM | minimal effective dose [6]: 0.1 mg/kg; minimal effective dose [8]: 0.1 mg/kg |
| C[C@@H]1C=C2c3cccc4c3[C@H](C[C@H]2N(C)C1)CN4C | 8 | 0.16 µM | 1.25 µM | – |
| CN1C[C@H](CSc2ccccn2)C=C2c3cccc4c3[C@@H](CN4)C[C@H]21 | 28 | 0.003 µM | 0.11 µM | – |
| CN1C[C@H](CSc2ccccc2)C=C2c3cccc4c3[C@@H](CN4)C[C@H]21 | 26 | 0.008 µM | 0.21 µM | – |
| CC(N)Cc1ccc(Cl)cc1 (configuration not stated) | – | – | – | Serum corticosterone [15]: 51.1 µg/mL; Serum corticosterone [16]: 69.4 µg/mL; Serum corticosterone [17]: 14.9 µg/mL; Serum corticosterone [18]: 29.5 µg/mL |
